Laboratory results from ChEMBL document CHEMBL2440065, “Identification of a novel benzoxazolone derivative as a selective, orally active 18 kDa translocator protein (TSPO) ligand” (J Med Chem, 2013).
Values after ≈ are worked out from the molar mass of the structure shown.

How the values were obtained:
Mus musculus [1] = assay: Neurotoxicity in ddY mouse assessed as elongation of hexobarbital-induced sleep at 0.3 to 3 mg/kg, po after 1 hr; assay type: toxicity, organism-based; design: dose 0.3-3 mg/kg, route oral; details: in vivo
Rattus norvegicus [2] = assay: Neurotoxicity in Wistar rat assessed as memory impairment at 1 to 30 mg/kg, po after 1 hr by passive avoidance test; assay type: toxicity, organism-based; design: dose 1-30 mg/kg, route oral; details: in vivo
Mus musculus [3] = assay: Neurotoxicity in ddY mouse assessed as reduction in locomotor activity at 3 to 30 mg/kg, po after 1 hr; assay type: toxicity, organism-based; design: dose 3-30 mg/kg, route oral; details: in vivo
Mus musculus [4] = assay: Neurotoxicity in ddY mouse assessed as motor impairment at 3 to 30 mg/kg, po after 1 hr by horizontal rotarod test; assay type: toxicity, organism-based; design: dose 3-30 mg/kg, route oral; details: in vivo
Mus musculus [5] = assay: Neurotoxicity in ddY mouse assessed as reduction in locomotor activity at 10 to 100 mg/kg, po after 1 hr; assay type: toxicity, organism-based; design: dose 10-100 mg/kg, route oral; details: in vivo
[6] = Ratio of drug level in brain to blood in rat at 10 mg/kg, po; assay type: ADME, organism-based; design: dose 10 mg/kg, route oral
Outline: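 Rats dosed orally at 10 mg/kg (HCl salt); brain and blood drug concentrations measured and expressed as brain/blood ratio.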

Rattus norvegicus [7] = assay: Neurotoxicity in Wistar rat assessed as memory impairment at 3 to 30 mg/kg, po after 1 hr by passive avoidance test; assay type: toxicity, organism-based; design: dose 3-30 mg/kg, route oral; details: in vivo
Mus musculus [8] = assay: Neurotoxicity in ddY mouse assessed as elongation of hexobarbital-induced sleep at 300 mg/kg, po after 1 hr relative to diazepam; assay type: toxicity, organism-based; design: dose 300 mg/kg, route oral; details: in vivo
Mus musculus [9] = assay: Neurotoxicity in ddY mouse assessed as motor impairment at 10 to 100 mg/kg, po after 1 hr by horizontal rotarod test; assay type: toxicity, organism-based; design: dose 10-100 mg/kg, route oral; details: in vivo
[10] = Displacement of [3H]batrachotoxin from rat brain sodium channel site 2; assay type: tissue-based
[11] = Metabolic stability in rat liver S9 fraction assessed as compound remaining at 1 uM after 30 mins in presence of NADPH; assay type: ADME, subcellular; details: read-out: Stability
[12] = Solubility of the compound at pH 2.5 by HPLC analysis; assay type: physicochemical; details: buffer
Outline: (§1)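 Compound (1 mg) shaken in 0.4 mL buffered solution at pH 7.4 or pH 2.5, then centrifuged; dissolved compound in the supernatant quantified by HPLC.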

Translocator protein [13] = target: Translocator protein (Rattus norvegicus, UniProt P16257); assay: Displacement of [3H]PK11195 from Sprague-Dawley rat kidney TSPO after 1 hr by liquid scintillation counting analysis
Sequence of Translocator protein (Rattus norvegicus, UniProt P16257) (P16257 whole entry, looked up): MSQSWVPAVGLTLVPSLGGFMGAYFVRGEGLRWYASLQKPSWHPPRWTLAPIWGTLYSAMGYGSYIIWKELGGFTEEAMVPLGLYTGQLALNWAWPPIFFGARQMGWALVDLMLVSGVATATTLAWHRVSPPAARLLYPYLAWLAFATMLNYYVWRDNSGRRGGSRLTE

[14] = target: Amine oxidase [flavin-containing] A (Homo sapiens, UniProt P21397); assay: Inhibition of human MAO-A at 10 uM
Sequence of Amine oxidase [flavin-containing] A (P21397 whole entry): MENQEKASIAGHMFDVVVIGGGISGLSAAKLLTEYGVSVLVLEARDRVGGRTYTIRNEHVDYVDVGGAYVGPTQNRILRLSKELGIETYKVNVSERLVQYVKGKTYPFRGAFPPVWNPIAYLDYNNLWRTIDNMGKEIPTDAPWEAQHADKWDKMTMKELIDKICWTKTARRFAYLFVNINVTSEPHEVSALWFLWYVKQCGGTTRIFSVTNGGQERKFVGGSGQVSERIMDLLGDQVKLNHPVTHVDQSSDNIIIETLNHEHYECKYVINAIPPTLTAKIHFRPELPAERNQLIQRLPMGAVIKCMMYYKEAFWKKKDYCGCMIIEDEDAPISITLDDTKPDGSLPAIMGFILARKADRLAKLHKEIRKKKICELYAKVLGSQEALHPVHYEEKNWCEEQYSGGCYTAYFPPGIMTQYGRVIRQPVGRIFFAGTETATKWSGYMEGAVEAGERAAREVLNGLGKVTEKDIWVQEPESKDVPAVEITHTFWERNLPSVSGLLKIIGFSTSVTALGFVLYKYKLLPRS

Translocator protein [15] = target: Translocator protein (Homo sapiens, UniProt P30536); assay: Displacement of [3H]PK11195 from TSPO in human U-87 MG cells after 1 hr by liquid scintillation counting analysis; assay type: cell-based
Sequence of Translocator protein (Homo sapiens, UniProt P30536) (P30536 whole entry): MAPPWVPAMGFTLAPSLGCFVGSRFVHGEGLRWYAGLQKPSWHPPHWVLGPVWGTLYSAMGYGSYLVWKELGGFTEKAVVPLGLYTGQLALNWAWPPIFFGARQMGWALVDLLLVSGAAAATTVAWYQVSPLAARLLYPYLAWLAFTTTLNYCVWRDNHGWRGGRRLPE

[16] = Solubility of the compound at pH 7.4 by HPLC analysis; assay type: physicochemical; details: buffer; outline: as §1
[17] = Metabolic stability in human liver S9 fraction assessed as compound remaining at 1 uM after 30 mins; assay type: ADME, subcellular; details: read-out: Stability
Mus musculus [18] = assay: Neurotoxicity in ddY mouse assessed as motor impairment at 300 mg/kg, po after 1 hr by horizontal rotarod test; assay type: toxicity, organism-based; design: dose 300 mg/kg, route oral; details: in vivo
[19] = Solubility of the compound at pH 6.8; assay type: physicochemical; details: buffer
Outline: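 Solubility measured in pH 6.8 buffer containing bile acids; compound tested as free base and as HCl salt.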

In the case of `CN1C(=O)CN=C(c2ccccc2)c2cc(Cl)ccc21` [DIAZEPAM], the Activity (Mus musculus [1]) is reported as “Toxic”, the Activity (Rattus norvegicus [2]) is reported as “Toxic” and the Activity (Mus musculus [3]) is reported as “Toxic”. The Activity (Mus musculus [4]) was “Toxic”.

In the case of `CN(C(=O)Cn1c(=O)oc2ccc(-c3cccnc3)cc21)c1ccc(C(F)(F)F)cc1.Cl`, the Activity (Mus musculus [5]) is reported as “Non-toxic”, the Kp [6] is reported as 1.2 and the Activity (Rattus norvegicus [7]) is reported as “Non-toxic”. The Activity (Mus musculus [8]) was “Non-toxic” and the Activity (Mus musculus [9]) was “Non-toxic”.

In the case of `CN(C(=O)Cn1c(=O)oc2ccc(-c3cccnc3)cc21)c1ccc(C(F)(F)F)cc1`, the IC50 [10] is reported as > 10000 nM, the remaining at 0.5 h, 1 µM [11] is reported as 38% and the solubility [12] is reported as 420 µg/mL (≈ 983 µM). For the same compound, the Ki (Translocator protein [13]) was 8.6 nM, the “inhibition (INH)” value [14] was “Not Active” and the Ki (Translocator protein [15]) was 8 nM. It also gave a solubility [16] of 1 µg/mL (≈ 2.34 µM) and a remaining at 0.5 h, 1 µM [17] of 84%.

For `CN(C(=O)Cn1c(=O)oc2ccc(-c3ccc(OC(F)(F)F)cc3)cc21)c1cccnc1.Cl`, the Kp [6] was 1.3, the Activity (Mus musculus [18]) was “Toxic” and the solubility [19] was 23 µg/mL.
